# From PubChem BioAssay
# TAAR1 agonist: human TAAR1 agonists, primary screen, Fluo-8 calcium fluorescence, CHO RD-HGA16 cells; Trace amine-associated receptor 1 (Homo sapiens), Q96RJ0; vehicle wells 0%, saturating PEA agonist 100%; activation, % at 3 µM; actives 0.99% (n = 360,000); AID 624467, 2012;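 active = activation above the mean activation of all test compounds in the run plus 3 SD, cut at about 38% in these data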
#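 Repeats: no replicates (n 1) | Material: CHO-derived RD-HGA16 cells with stable Gα16 and human TAAR1 | Technique: Kinetic Fluo-8 calcium fluorescence | Schedule: 17-24 h seeding, 75 min 37 °C dye, 30 min RT | Evaluation: % activation from peak over basal fluorescence ratio, DMSO-to-PEA scaled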
# OX1R antag-1: antagonists of human orexin 1 receptor (OX1R); Orexin/Hypocretin receptor type 1 (Homo sapiens), O43613; OX1R-expressing cells, FRET antagonist read-out; inhibition, % at 6.6 µM; actives 1.8% (n = 330,000); in the data active = inhibition mostly above about 38%, no sharp cut-off; inactive = mostly below about 40%;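 also: 0% = agonist challenge alone and 100% = reference antagonist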
# OX1R antag-2: OX1R (HCRTR1) antagonists, primary screen, fluorescence, CHO/OX1R cells, Fluo-8 calcium, orexin A. Orexin/Hypocretin receptor type 1 (Homo sapiens), O43613. inhibition, % at 5 µM. Fluo-8 calcium fluorescence. actives 0.43% (n = 330,000);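 active = inhibition above its plate's threshold, mean inhibition of all tested compounds on the plate plus 3 SD, cut at about 37% in these data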;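 also: 0% = orexin A challenge wells and 100% = SB-334867-A antagonist wells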
# CHO parental Ca: ATP-evoked calcium signal inhibitors, parental CHO, primary screen, counter-screen for OX1R antagonist project, cell-based, fluorescence, Fluo-8 calcium dye; actives 0.63% (n = 330,000); inhibition, % at 5.6 µM; parental CHO-K1, ATP-induced calcium, Fluo-8 fluorescence;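 active = inhibition above that plate's mean sample inhibition plus 3 SD, cut at about 26% in these data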;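 also: 0% = ATP-challenged DMSO wells and 100% = DMSO wells without ATP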
#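 Test system: parental CHO cells; detection: calcium-sensitive Fluo-8 fluorescence; evaluation: percent inhibition of calcium signal; also added: ATP as calcium-mobilizing challenge; repeats: one well per compound; control set: ATP-challenged DMSO wells low, unchallenged DMSO wells high; compound: single nominal dose of 5.6 µM per compound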
# TAAR1 antag: human TAAR1 antagonists, primary screen, Fluo-8 calcium fluorescence, CHO RD-HGA16 cells; Trace amine-associated receptor 1 (Homo sapiens), Q96RJ0; inhibition, % at 3 µM; actives 1.5% (n = 360,000); antagonist;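 active = inhibition above a per-plate cutoff, the mean inhibition of test compounds on that plate plus 3 SD, cut at about 49% in these data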;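 also: 0% = DMSO plus EC80 beta-PEA response and 100% = DMSO alone without agonist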
#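 System: RD-HGA16 CHO cells with stable hTAAR1 and Gα16 | Probe or stimulus: EC80 β-phenethylamine stimulus | Dosing: 3 µM, single point | Times: Dye loading 75 min at 37 °C, then 30 min room temperature | Measured by: Fluo-8 calcium-sensitive fluorescence | Read-out basis: % inhibition of agonist calcium response | Replicates: n of 1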
# GPR7 antagonist: GPR7 receptor antagonists, primary screen, cell-based, fluorescence, single concentration; actives 1.1% (n = 290,000); inhibition, % at 4.4 µM; GPR7-expressing cells, fluorescence antagonist assay; AID 1861, 2009; in the data active = inhibition above about 16%, passing the limit was not always enough;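 also: cells stimulated with the agonist NPW; 0% = agonist with vehicle and 100% = vehicle without agonist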
# Target sequence (P48145 whole entry, looked up): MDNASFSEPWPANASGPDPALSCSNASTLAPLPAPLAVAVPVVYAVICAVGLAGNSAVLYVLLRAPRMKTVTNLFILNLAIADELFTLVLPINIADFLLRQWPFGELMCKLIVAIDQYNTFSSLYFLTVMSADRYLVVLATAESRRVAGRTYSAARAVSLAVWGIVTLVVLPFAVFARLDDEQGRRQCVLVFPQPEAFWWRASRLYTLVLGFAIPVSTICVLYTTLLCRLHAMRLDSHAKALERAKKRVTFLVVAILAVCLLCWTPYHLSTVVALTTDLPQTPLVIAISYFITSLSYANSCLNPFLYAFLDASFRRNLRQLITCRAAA
# * hit, by the source's call; / = no result shown. Sampled rows, rich in hits. Any-hit rate of the full collection: about 4.6%.
SMILES,TAAR1 agonist,OX1R antag-1,OX1R antag-2,CHO parental Ca,TAAR1 antag,GPR7 antagonist
CCCN(CC(=O)Nc1ccccc1OC)C(=O)CN1C(=O)NC2(CCCCC2)C1=O,-0.6,-0.4,-20.3,-13.2,3.1,/
CCCCn1c2c(cc(C(=O)OC)c1=O)C(=O)CCC2,1.2,/,/,/,-26.2,/
COc1ccccc1-n1c(C)c(C(C)=O)c2cc(O)ccc21,5.7,4.5,-20.2,-12.2,4.2,-18.3
Cc1ccnc(SCCn2c(N3CCN(c4ccccc4)CC3)nc3c2c(=O)[nH]c(=O)n3C)n1,11.8,20.7,-24.1,-13.9,51.4*,9.5
Cc1ccccc1NS(=O)(=O)c1nnc(NC(=O)c2ccc(Cl)cc2)s1,5.6,38.9,9.6,3.1,13.9,1.6
Cc1ccccc1Cn1nc(C)c(NC(=O)C2c3ccccc3Oc3ccccc32)c1C,39.5*,23.8,-1.6,-6.4,6.1,-3.6
O=C(COc1cccc(F)c1)N[C@@H](Cc1ccccc1)c1nc2ccccc2[nH]1,4.7,60.6*,12.1,-12.0,-2.4,-1.7
O=C(COC(=O)Cc1ccccc1[N+](=O)[O-])NNC(=O)c1ccc([N+](=O)[O-])cc1,3.3,36.0*,-12.9,-4.7,-10.7,/
CC(=O)N1CCC(N(CCCOC(C)C)S(=O)(=O)c2ccc([N+](=O)[O-])cc2)CC1,-0.8,45.7*,-36.3,-7.6,-20.2,-6.8
COc1cccc(/C=C(/C(=O)OCC(=O)NC2CCCC(C)C2C)c2ccccc2)c1 (stereo not given),1.3,7.4,-8.8,65.3*,40.0,-11.8
O=C(N/N=C/c1cc(Cl)cc([N+](=O)[O-])c1O)c1ccc2c(c1)OCO2,1.2,56.4*,-4.7,-9.7,-9.1,-6.6
COc1ccc(OC)c(NC(=O)CC2SC(=Nc3ccccc3)N(CCc3ccccn3)C2=O)c1 (stereo not given),4.5,22.0,-25.4,-11.3,11.4,-2.9
COC(=O)c1ccc(C2N=C(c3cccs3)CC(c3ccccc3O)N2)cc1 (stereo not given),9.5,72.2*,3.7,42.1*,-13.0,-1.9
COC(=O)c1cnc(Nc2nc(C(N)COCc3ccccc3)cs2)nc1C(F)(F)F (stereo not given),13.0,/,/,/,-2.2,/
O=C(Cn1nc2sc3ccccc3n2c(=O)c1=O)c1ccc(Cl)cc1,/,6.1,-11.1,-4.4,/,-7.5
O=C1NC(=Nc2ccccc2)c2ccc([N+](=O)[O-])cc21,-0.4,74.3*,-4.7,-4.2,-6.0,-4.4
Oc1[nH]c2ccccc2c1N=NC(=S)N1CCOCC1,/,19.5,-10.2,9.3,/,-21.8
Cc1occc1C(=O)N/N=C/c1ccc(Cl)c([N+](=O)[O-])c1,9.0,64.3*,10.3,-11.8,1.9,-1.6
CCc1ccc2[nH]c(C)c(CN3CCCCCC3)c(=O)c2c1,-0.7,0.6,-25.3,-10.7,-14.8,-4.2
CCOC(=O)c1cccc(N2C(N)=NC(N)=NC2(C)C)c1,-0.2,4.8,6.7,-0.9,2.8,15.5*
Cc1[nH]nc2c1C(c1ccsc1)C1=C(CC(C)(C)CC1=O)N2 (stereo not given),3.1,18.6,-38.9,-17.5,-1.8,-11.6
CCN1CCCC1CNC(=O)c1cc(S(=O)(=O)N(C)C)ccc1Cl (stereo not given),0.1,9.2,-7.1,-1.1,3.3,-14.3
Oc1ccc(CNCC2COc3ccccc3O2)cc1 (stereo not given),37.7*,19.4,-14.3,-6.9,-1.4,1.7
CC(=O)N1CCN(C(=S)c2ccc([N+](=O)[O-])cc2)CC1,3.6,76.3,-9.3,1.3,1.4,-17.1
O=c1ccsn1Cc1ccccc1,43.6*,23.0,-7.2,-14.5,36.7,7.3
O=C1CSC(c2ccccc2)N1c1cccnc1 (stereo not given),1.4,4.3,0.3,0.8,-24.6,-9.8
COc1ccc(C2=NOC(Cn3nc(-c4ccccc4)cc3C(=O)O)C2)cc1 (stereo not given),1.6,-1.8,-3.7,-13.2,-5.6,/
